According to ChEMBL document CHEMBL4308828, “Fragment Based Optimization of Metabotropic Glutamate Receptor 2 (mGluR2) Positive Allosteric Modulators in the Absence of Structural Information” (J Med Chem, 2018):

Columns and labels:
[1] = Intrinsic clearance in NMRI mouse liver microsomes at 2.5 uM; format: ADME, Microsome
Summary of the method: (§1)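 Liver microsomes (0.5 mg/mL) of human, Wistar rat or NMRI mouse; compound 2.5 μM initial, incubated for various times. Intrinsic clearance (mL/min·g liver) taken as rate of compound consumption under first-order conditions, Clint = Vmax/KM or V/S when S ≪ KM.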

[2] = target: Metabotropic glutamate receptor 2 (Homo sapiens, UniProt Q14416); assay: Positive allosteric modulation of human mGluR2 expressed in human Chem1 cells assessed as increase in glutamate-induced intracellular calcium influx preincubated for 30 mins followed by glutamate addition by calcium-5 dye based fluorometric assay; format: functional, cell-based
Summary of the method: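 Chem-1 cells stably expressing human mGlu2, 30000 cells/well, overnight at 37 °C. Loaded with Calcium 5 dye (30 min, 37 °C) in buffer with GPT/pyruvate, washed, then compound or vehicle 30 min at 37 °C. Glutamate at EC5-EC20 added after 20 s baseline; fluorescence 485/525 nm read 40 s. ΔF/F from multiple wells; sigmoid fits give EC50, three independent experiments. Final DMSO 1%.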

[3] = Intrinsic clearance in human liver microsomes at 2.5 uM; format: ADME, Microsome; summary of the method: as §1
[4] = Intrinsic clearance in Wistar rat liver microsomes at 2.5 uM; format: ADME, Microsome; summary of the method: as §1
[5] = tested on: Mus musculus; assay: Antipsychotic activity in ip dosed ddY mouse assessed as inhibition of PCP-induced hyperlocomotion pretreated followed by PCP addition measured after 60 mins by passive infrared sensor method; format: functional
Summary of the method: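 Male ddY mice, 6 weeks old, acclimated 60 min in test cage, dosed i.p., then immediately PCP 2.5 mg/kg s.c.; locomotor activity recorded 60 min by passive infrared sensor system; ED50 reported.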

[6] = Unbound plasma concentration in mouse at 30 mg/kg, po; format: ADME, organism-based; conditions: in vivo
Summary of the method: (§2)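 Mice dosed orally at 30 mg/kg; plasma, brain and unbound plasma concentrations measured.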

[7] = Drug uptake in mouse brain at 30 mg/kg, po; format: ADME, organism-based; conditions: in vivo, read-out: Drug uptake; summary of the method: as §2
[8] = Plasma concentration in mouse at 30 mg/kg, po; format: ADME, organism-based; conditions: in vivo; summary of the method: as §2

Chain of Metabotropic glutamate receptor 2 (Q14416 whole entry): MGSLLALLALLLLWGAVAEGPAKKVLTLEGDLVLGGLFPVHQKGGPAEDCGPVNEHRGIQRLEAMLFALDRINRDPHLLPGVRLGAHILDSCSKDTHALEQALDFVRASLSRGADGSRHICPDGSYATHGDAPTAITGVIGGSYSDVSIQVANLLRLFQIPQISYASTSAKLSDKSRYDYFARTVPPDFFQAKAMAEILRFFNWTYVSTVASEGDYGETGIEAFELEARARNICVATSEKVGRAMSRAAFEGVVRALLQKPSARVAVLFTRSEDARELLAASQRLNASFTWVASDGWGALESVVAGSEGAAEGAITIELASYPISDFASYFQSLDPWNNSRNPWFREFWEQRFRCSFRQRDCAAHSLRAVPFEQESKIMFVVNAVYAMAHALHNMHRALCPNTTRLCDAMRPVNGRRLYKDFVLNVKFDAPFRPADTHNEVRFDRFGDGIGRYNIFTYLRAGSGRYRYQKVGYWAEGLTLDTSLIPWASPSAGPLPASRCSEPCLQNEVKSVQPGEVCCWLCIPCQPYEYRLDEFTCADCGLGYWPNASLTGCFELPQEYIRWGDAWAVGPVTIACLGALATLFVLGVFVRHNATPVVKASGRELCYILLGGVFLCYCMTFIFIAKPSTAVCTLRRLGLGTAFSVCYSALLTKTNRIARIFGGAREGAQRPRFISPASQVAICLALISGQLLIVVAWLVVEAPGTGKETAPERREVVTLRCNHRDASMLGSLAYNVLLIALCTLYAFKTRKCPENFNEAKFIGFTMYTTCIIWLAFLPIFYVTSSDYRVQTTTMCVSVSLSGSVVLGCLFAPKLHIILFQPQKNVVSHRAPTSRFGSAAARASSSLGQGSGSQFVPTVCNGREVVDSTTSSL

Structure (SMILES) | Intrinsic clearance [1] [mL/min/g] | EC50 [2] [nM] | Intrinsic clearance [3] [mL/min/g] | Intrinsic clearance [4] [mL/min/g] | ED50 [5] [mg/kg] | Cp(f) [6] [µM] | concentration [7] [µM] | concentration [8] [µM]
Fc1ccc(-c2ccc(Cn3nnc4ccccc43)cc2)c(Cl)c1 | 1.5 | 118 | 0.7 | 2.6 | – | – | – | –
Clc1ccc(Cn2nnc3c(Br)cccc32)cn1 | – | 290 | – | – | – | – | – | –
FC(F)(F)c1ccc(-c2ccc(Cn3nnc4ccccc43)cc2)c(Cl)c1 | 0.4 | 37 | 0 | 0.5 | – | – | – | –
Clc1cc(Br)c2nnn(CC3CC3)c2c1 | 11.4 | 60 | 0.5 | 1.1 | – | – | – | –
Fc1ccc(-c2ccc(Cn3nnc4ccccc43)cc2)c(F)c1 | 2.3 | 71 | 0.9 | 6.4 | – | – | – | –
Fc1cc(Cl)ccc1Cn1nnc2c(Br)cccc21 | 1.3 | 23 | 0.5 | 3.8 | – | – | – | –
Fc1cc(Cl)ccc1-c1ccc(Cn2nnc3ccccc32)cc1 | 1.1 | 28 | 0.4 | 1.3 | – | – | – | –
c1ccc(-c2ccc(Cn3nnc4ccccc43)cc2)cc1 | 11.4 | 155 | 7.9 | 12.6 | – | – | – | –
Fc1cccc2c1nnn2CC1CC1 | – | 1070 | – | – | – | – | – | –
COc1cc(Br)c2nnn(CC3CC3)c2c1 | – | 730 | – | – | – | – | – | –
Clc1ccc(-c2ccc(Cn3nnc4ccccc43)cn2)cc1 | 3.8 | 70 | 0.2 | 1 | – | – | – | –
c1ccc(Cn2nnc3ccccc32)cc1 | 1 | 3000 | 7.9 | 1.2 | – | – | – | –
Brc1cccc2c1nnn2CC1CCCCC1 | 15.3 | 10 | 11.9 | 16.2 | – | – | – | –
Brc1ccc(Cn2nnc3c(Br)cccc32)cn1 | – | 210 | – | – | – | – | – | –
CCn1nnc2c(Br)cccc21 | – | 2240 | – | – | – | – | – | –
Clc1ccc(-c2ccc(Cn3nnc4ccccc43)cc2)c(Cl)c1 | 1.3 | 79 | 0.6 | 1.4 | – | – | – | –
CCCCn1nnc2c(Br)cccc21 | 8.3 | 60 | 9.5 | 4.4 | – | – | – | –
Brc1ccc(Cn2nnc3c(Br)cccc32)cc1 | 2.6 | 14 | 0.4 | 2.2 | – | – | – | –
Fc1cc(Cn2nnc3c(Br)cccc32)ccc1Cl | 2.2 | 18 | 0.4 | 3.1 | – | – | – | –
COc1cccc2c1nnn2CC1CC1 | 8.3 | 400 | 1.8 | 0.8 | – | – | – | –
Brc1cccc2c1nnn2CC1CCCC1 | 11.4 | 30 | 7.9 | 14.6 | – | – | – | –
Clc1cccc2c1nnn2CC1CC1 | 5.7 | 90 | 4.2 | 0.5 | – | – | – | –
Fc1ccc(Cn2nnc3c(Br)cccc32)c(Cl)c1 | 3 | 190 | 1.8 | 3.5 | – | – | – | –
Fc1cccc(Cn2nnc3c(Br)cccc32)c1 | 1.3 | 18 | 1.8 | 1.6 | – | – | – | –

Structure (SMILES) | Intrinsic clearance [1] [mL/min/g] | EC50 [2] [nM] | Intrinsic clearance [3] [mL/min/g] | Intrinsic clearance [4] [mL/min/g] | ED50 [5] [mg/kg] | Cp(f) [6] [µM] | concentration [7] [µM] | concentration [8] [µM]
Fc1cc(Cl)ccc1-c1ccc(Cn2nnc3c(F)cccc32)cn1 | 2.2 | 27 | 0.1 | 0.6 | – | – | – | –
Fc1cc(Cl)ccc1-c1ccc(Cn2nnc3ccccc32)nc1 | 1.6 | 141 | 0.8 | 2.3 | – | – | – | –
Brc1cccc2c1nnn2Cc1ccccc1 | 2.3 | 80 | 4.7 | 2 | – | – | – | –
Clc1ccc(Cn2nnc3c(Br)cccc32)cc1 | 2 | 17 | 0.6 | 2.2 | – | – | – | –
Fc1cc(Cl)ccc1-c1ccc(Cn2nnc3c(Br)cccc32)cn1 | 3.8 | 6 | 0.1 | 0.4 | 47 | 0.081 | 7.1 | 20
Fc1ccccc1Cn1nnc2c(Br)cccc21 | 1.7 | 64 | 0.2 | 1.8 | – | – | – | –
Fc1ccc2nnn(Cc3ccc(-c4ccc(Cl)cc4F)nc3)c2c1 | 2.2 | 86 | 0.1 | 1 | – | – | – | –
CCCn1nnc2c(Br)cccc21 | 7.7 | 270 | 4.7 | 0.8 | – | – | – | –
FC(F)(F)c1cc(Br)c2nnn(CC3CC3)c2c1 | 7.7 | 140 | 0.1 | 0.2 | – | – | – | –
Fc1ccc2c(c1)nnn2Cc1ccc(-c2ccc(Cl)cc2F)nc1 | 0.7 | 68 | 0.1 | 0.5 | – | – | – | –
Brc1cccc2c1nnn2CC1CC1 | 7.7 | 70 | 1.3 | 0.6 | – | – | – | –
Fc1cc(Cl)ccc1-c1ccc(Cn2nnc3c(C(F)(F)F)cccc32)cn1 | 0.1 | 13 | 0.04 | 0.2 | – | – | – | –
N#Cc1cccc2c1nnn2Cc1ccc(-c2ccc(Cl)cc2F)nc1 | 1.6 | 33 | 0.05 | 0.1 | – | – | – | –
Cn1nnc2c(Br)cccc21 | – | > 5000 | – | – | – | – | – | –
CC(C)Cn1nnc2c(Br)cccc21 | 3.5 | 140 | 4.2 | 4 | – | – | – | –
Fc1ccccc1-c1ccc(Cn2nnc3ccccc32)cn1 | – | 600 | – | – | – | – | – | –
Brc1cccc2c1nnn2CC1CCC1 | 11.4 | 20 | 8.7 | 12 | – | – | – | –
Fc1ccc(Cn2nnc3c(Br)cccc32)cc1 | 1 | 15 | 1.2 | 1 | – | – | – | –
Fc1cc(C(F)(F)F)ccc1-c1ccc(Cn2nnc3ccccc32)cc1 | 1.2 | 29 | 0.1 | 0.4 | – | – | – | –
Brc1cc(Br)c2nnn(CC3CC3)c2c1 | 15.3 | 50 | 0.6 | 2.3 | – | – | – | –
Brc1ccc(Cn2nnc3c(Br)cccc32)nc1 | 1.1 | 180 | 0.3 | 0.7 | – | – | – | –
N#Cc1cccc2c1nnn2CC1CC1 | – | 620 | – | – | – | – | – | –
Fc1cc(Br)c2nnn(CC3CC3)c2c1 | 5.7 | 70 | 0.4 | 0.5 | – | – | – | –
